Columns and labels:
[1] = Negative log of molar concentration (-log ED50) required to reduce cell division by 50% in Arbacia egg; type: functional
Oryctolagus cuniculus = species: Oryctolagus cuniculus; assay: Negative log of minimum effective dose (moles per kilogram) in rabbits (hypnotic); type: functional
[2] = Compound is evaluated for […] log k; type: physicochemical; details: octanol/water
Outline: (§1)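 Log k' was measured by reverse-phase HPLC on dry-packed deactivated C18/Corasil columns (10 and 50 cm, 2-mm i.d.) at 22 °C, flow 1 mL/min, with UV detection at 254 nm. The mobile phase was methanol-modified aqueous phosphate buffer at μ 0.15. Void time came from methanol injection, and k' = (tr − t0)/t0.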

Rattus norvegicus = species: Rattus norvegicus; type: functional
[3] = (§2) pKa value is evaluated; type: physicochemical
[4] = ACompound is evaluated for […] log k; type: physicochemical; details: octanol/water
Outline: as §1, with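 “0.15. Calculated pH was 7.45 for sulfonamides and 7.31 for barbiturates.” for “0.15.”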

[5] = A pKa value is evaluated; type: physicochemical
[6] = as §2; type: physicochemical; remark: listed apart in the source
Outline: (§3)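 Determined in-house by computer-controlled spectrophotometric titration (absorbance vs. pH) of each sulfonamide. Samples were in buffered aqueous solution of HCl/HOAc/Mops/glycine, 0.0005 N each. A manual wavelength scan of each compound set the wavelength at which its titration was run.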

Escherichia coli [7] = assay: Minimum inhibitory concentration (bacteriostatic) against Escherichia coli at pH 7.4; type: functional
Escherichia coli [8] = assay: Minimum inhibitory concentration (bacteriostatic) against Escherichia coli at pH 7.2 (Sauterne''s medium); type: functional
[9] = pKa value is evaluated; activity is unretained; type: physicochemical; outline: as §3
[10] = Negative log of Langmuir's alpha constant (-log alpha), which is inversely proportional to the effective binding constant (protein binding); type: ADME

SMILES | -Log ED50 [1] | -Log C (Oryctolagus cuniculus) | Log K [2] | pKa [3] | -Log C (Escherichia coli [7]) | -Log C (Escherichia coli [8]) | -Log alpha [10] | other results
C=CCC1(CC=C)C(=O)NC(=O)NC1=O [ALLOBARBITAL] | 1.79 | 3.54 | 0.6 | – | – | – | – | –
CCC1(CCC(C)C)C(=O)NC(=O)NC1=O [AMOBARBITAL] | 2.82 | – | 1.33 | – | – | – | – | –
C=CCC1(C(C)C)C(=O)NC(=O)NC1=O [APROBARBITAL] | 2.01 | 3.6 | 0.75 | 7.73 | – | – | – | -Log C (Rattus norvegicus): 2.41
CCC1(CC)C(=O)NC(=O)NC1=O [BARBITAL] | 1.49 | 3.09 | 0.16 | 7.75 | – | – | – | -Log C (Rattus norvegicus): 1.32
CCC(C)C1(CC)C(=O)NC(=O)NC1=O (stereo not drawn) [BUTABARBITAL] | – | 3.63 | – | – | – | – | – | Log K [4]: 0.95; pKa [5]: 7.89
C=CCC1(CC(C)C)C(=O)NC(=O)NC1=O [BUTALBITAL] | – | 3.63 | 1.01 | 7.54 | – | – | – | -Log C (Rattus norvegicus): 2.8
CCC1(C2=CCCCC2)C(=O)NC(=O)NC1=O [CYCLOBARBITAL] | 2.24 | – | 0.91 | 7.36 | – | – | – | –
CN1C(=O)NC(=O)C(C)(C2=CCCCC2)C1=O (stereo not drawn) [HEXOBARBITAL] | – | 4.37 | 1.13 | – | – | – | – | pKa [5]: 7.36
CCC1(CC)C(=O)NC(=O)N(C)C1=O [METHARBITAL] | – | 3.12 | 0.71 | – | – | – | – | –
C=CCC1(C(C)C#CCC)C(=O)NC(=O)N(C)C1=O (stereo not drawn) [METHOHEXITAL] | – | 4.74 | 1.96 | 4.74 | – | – | – | –
CCCC(C)C1(CC)C(=O)NC(=O)NC1=O (stereo not drawn) [PENTOBARBITAL] | 2.92 | 4.05 | 1.32 | 8.02 | – | – | – | -Log C (Rattus norvegicus): 3.07
CCC1(c2ccccc2)C(=O)NC(=O)NC1=O [PHENOBARBITAL] | 2.02 | 3.32 | 0.56 | 7.26 | – | – | – | -Log C (Rattus norvegicus): 1.88
C=CCC1(C(C)CCC)C(=O)NC(=O)NC1=O (stereo not drawn) [SECOBARBITAL] | 3.62 | 4.2 | 1.52 | 7.92 | – | – | – | -Log C (Rattus norvegicus): 3.19
CC(=O)NS(=O)(=O)c1ccc(N)cc1 [SULFACETAMIDE] | – | – | – | – | 3.248 | -0.52 | -3.15 | pKa [6]: 5.78; Log K [9]: activity is unretained
Nc1ccc(S(=O)(=O)Nc2ncccn2)cc1 [SULFADIAZINE] | – | – | 0.223 | – | 4.337 | -0.08 | -2.99 | –
[H]/N=C(/N)NS(=O)(=O)c1ccc(N)cc1 [SULFAGUANIDINE] | – | – | -0.00612 | 12 | – | 1.81 | – | –
Cc1ccnc(NS(=O)(=O)c2ccc(N)cc2)n1 [SULFAMERAZINE] | – | – | 0.829 | 6.98 | 4.469 | 0.06 | -2.23 | –
Cc1cc(C)nc(NS(=O)(=O)c2ccc(N)cc2)n1 [SULFAMETHAZINE] | – | – | 1.49 | 7.7 | – | 0.11 | -2.28 | –
Cc1cc(NS(=O)(=O)c2ccc(N)cc2)no1 [SULFAMETHOXAZOLE] | – | – | – | – | 4.634 | 0.06 | -2.51 | –
COc1ccc(NS(=O)(=O)c2ccc(N)cc2)nn1 [SULFAMETHOXYPYRIDAZINE] | – | – | 1.35 | 7.2 | 4.57 | 0 | -1.75 | –
Nc1ccc(S(N)(=O)=O)cc1 [SULFANILAMIDE] | – | – | – | – | 2.824 | -2.11 | -2.98 | –
Nc1ccc(S(=O)(=O)Nc2nccs2)cc1 [SULFATHIAZOLE] | – | – | 0.887 | 7.25 | 4.597 | -0.18 | -2.45 | –
Cc1noc(NS(=O)(=O)c2ccc(N)cc2)c1C [SULFISOXAZOLE] | – | – | 0.762 | – | 4.56 | -0.45 | -1.73 | –
C=CCC1(C(C)CCC)C(=O)NC(=S)NC1=O (stereo not drawn) [THIAMYLAL] | – | 4.15 | 1.72 | – | – | – | – | –
CCCC(C)C1(CC)C(=O)NC(=S)NC1=O (stereo not drawn) [THIOPENTAL] | – | 3.98 | 1.52 | – | – | – | – | –

From ChEMBL document CHEMBL1122241, “A simplified high-pressure liquid chromatography method for determining lipophilicity for structure-activity relationships” (J Med Chem, 1983)
